Screening results as filed in PubChem.
Compounds with a hit are over-represented: about 1.9% of the library has one in this group of screens.
MT stabilizer: microtubule stabilization, imaging screen; HeLa tubulin immunostaining HCS, 24 h; share of cells brighter than vehicle mean+2SD; % tubulin-high responders, % at 10 µM; 200,000 compounds, 0.83% hits; AID 2205;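 active = plate Z-score above 3 for both tubulin-high and condensed-nucleus cell shares, with cell loss under 80%, at 10 µM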;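 also: anti alpha tubulin signal scored within the nucleus-defined area of each cell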
bCat nuc transl: alters nuclear translocation of beta-catenin in HeLa cells; 190,000 compounds, 0.3% hits; AID 1665; nuclear translocation activity, % at 5 µM; immunofluorescence imaging;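 active = nuclear translocation activity above 50% at 5 µM, with a well cell count of 50 or more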;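 also: per-cell ratio of nuclear to cytoplasmic median beta-catenin stain intensity; plate controls were DMSO negative control for no effect and GSK-3 inhibitor IX positive control for full effect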
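assay system = human HeLa cells, endogenous beta-catenin | times = compound treatment 24 h, 37°C, 5% CO2 | detection = Anti-beta-catenin immunofluorescence on PFA-fixed, Triton-permeabilized cells, DAPI nuclei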
ROMK primary: human ROMK K+ channel modulation, primary screen; Tet-inducible ROMK, thallium flux fluorescence; actives lie on both sides; B-score at 10 µM; 130,000 compounds, 2% hits; P48048;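 active = signal ratio slope over the read window, or its plate-corrected B-score, at least 3 SD from the plate mean, either direction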;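 also: B-score of the F/F0 ratio slope over 7 to 12 s after thallium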
Target sequence (P48048 whole entry, looked up): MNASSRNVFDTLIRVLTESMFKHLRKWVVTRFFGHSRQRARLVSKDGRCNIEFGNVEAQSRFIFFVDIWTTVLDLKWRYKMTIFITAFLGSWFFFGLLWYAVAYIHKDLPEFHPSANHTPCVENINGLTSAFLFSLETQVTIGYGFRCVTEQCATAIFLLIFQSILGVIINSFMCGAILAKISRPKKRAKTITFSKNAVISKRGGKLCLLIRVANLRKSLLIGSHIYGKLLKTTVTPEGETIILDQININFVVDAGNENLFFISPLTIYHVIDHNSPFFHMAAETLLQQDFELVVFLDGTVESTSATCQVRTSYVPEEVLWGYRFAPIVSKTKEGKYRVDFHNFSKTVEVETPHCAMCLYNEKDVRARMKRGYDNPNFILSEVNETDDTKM
Numbers without * were called inactive.

CCOc1cc(N2CCOCC2)c(OCC)cc1NC(=O)COc1ncnc2ccccc12 was read as MT stabilizer 1 and ROMK primary -0.64.
Screening Cc1ccnc(NS(=O)(=O)c2ccc(NC(=O)CSc3nc(-c4ccccc4)cc(=O)[nH]3)cc2)n1 returned MT stabilizer 2, bCat nuc transl 0 and ROMK primary -0.27.
COc1ccc(N2CC(C(=O)N/N=C/c3ccc([N+](=O)[O-])cc3)CC2=O)cc1 (centres undefined) was read as MT stabilizer 3 and bCat nuc transl -1.
`CNc1ccc(Br)cc(C(=O)/C=C/c2ccc(OC)cc2OC)c1=O` gave MT stabilizer 4, bCat nuc transl -4 and ROMK primary -0.77.
Screening CC(C)(C)S(=O)(=O)c1cnc(-c2ccc(Cl)cc2)nc1N returned bCat nuc transl 2.
`COc1ccc(C(C)=O)cc1COc1nc(C)nc2ccccc12` gave MT stabilizer 15*, bCat nuc transl -2 and ROMK primary -1.1.
For COC(=O)c1cn(C(=O)c2ccccc2Cl)c2ccccc12 the results were MT stabilizer 18*, bCat nuc transl 11 and ROMK primary -1.9.
`CCOc1ccccc1Nc1nnc(C)c(=O)[nH]1` gave MT stabilizer 11, bCat nuc transl 0 and ROMK primary 0.075.
For COc1ccc2[nH]c3c(N4CCc5ccccc5C4)ncnc3c2c1 the results were bCat nuc transl 115* and ROMK primary 2.
Screening CCN(CC)c1ccc(/C=N/NC(=O)c2ccco2)cc1 returned MT stabilizer 20* and ROMK primary 1.9.
For CCCCOC(=O)Nc1ccc(C(=O)OC)cc1 the results were MT stabilizer 4 and bCat nuc transl 1.
`CCOc1cc(CNc2nn[nH]n2)ccc1OCC(=O)NC(C)(C)C` gave MT stabilizer 3, bCat nuc transl 0 and ROMK primary -0.11.
CCOc1ccccc1NC(=O)C1CCN(C(=O)Cc2ccccc2)CC1 was read as MT stabilizer 2, bCat nuc transl -2 and ROMK primary -0.2.
S=c1nc(-c2ccccc2)[nH]n1-c1ccccc1 was read as MT stabilizer 5, bCat nuc transl 1 and ROMK primary 6.1*.
Screening C=C(C)COc1ccc(-c2[nH]ncc2Oc2ccc(OC)cc2)c(O)c1 returned bCat nuc transl 1.
`COc1ccc(N(C(=O)c2ccco2)S(=O)(=O)c2cc(Cl)c(Cl)cc2Cl)cc1` gave MT stabilizer 33* and ROMK primary 0.56.
Screening O=C(O)c1cc(C(=O)O)cc(-c2ccc(/C=c3/sc4nc5ccccc5n4c3=O)o2)c1 returned MT stabilizer 4, bCat nuc transl 0 and ROMK primary -1.2.
O=C(Nc1ccc(N2CCOCC2)nc1)c1ccccc1Cl was read as bCat nuc transl -2.
CCCCNc1c2c3c(cccc3n(C)c1=O)C(=O)c1ccccc1-2 was read as MT stabilizer 27* and bCat nuc transl 2.
For O=Cc1ccc(-c2ccc([N+](=O)[O-])cc2Cl)o1 the results were MT stabilizer 15, bCat nuc transl 1 and ROMK primary 0.58.
CCOC(=O)C1=C(C)Nc2sc(C(=O)c3ccc(OC)cc3)c(N)c2C1c1ccc(C(=O)OC)cc1 (centres undefined) was read as MT stabilizer 3 and bCat nuc transl 1.
For COc1ccc(/C=N/Nc2ccc([N+](=O)[O-])cc2)cc1Cn1cc([N+](=O)[O-])cn1 the results were MT stabilizer 9, bCat nuc transl 51* and ROMK primary 0.16.
For CC(C)/C=N/Nc1nc(-c2ccc(Br)cc2)cs1 the results were MT stabilizer 2, bCat nuc transl -1 and ROMK primary 0.65.
`CCOC(=O)N/N=C1\CCS(=O)(=O)c2ccc(Cl)cc21` gave bCat nuc transl -3.
For Cc1ccc(NC(=O)CC2=NC(=O)C(CC(=O)Nc3ccccc3C)S2)cc1 (centres undefined) the results were MT stabilizer 3, bCat nuc transl 2 and ROMK primary 0.33.
For COC(=O)CCC(=O)Nc1ccc(Cl)c(Cl)c1 the results were MT stabilizer 2, bCat nuc transl -3 and ROMK primary 0.012.
For O=C1OCC2=C1C(c1ccc(F)cc1)c1cc3c(cc1N2)OCCO3 (centres undefined) the results were MT stabilizer 12, bCat nuc transl 78* and ROMK primary 1.9.
For COc1ccccc1N=C1SC(C(=O)Nc2cccc(Cl)c2Cl)C(N)=C1C(N)=O (centres undefined) the results were bCat nuc transl 62*.
For COc1ccccc1N(CC(=O)NCC1CCCO1)C(=O)CNS(=O)(=O)c1ccc(Cl)cc1 (centres undefined) the results were bCat nuc transl -2 and ROMK primary -0.48.
Screening CN1C2C=C3C(C#N)=C(N)C(C#N)(C#N)[C@H](c4c(F)cccc4F)[C@H]3C1CC2 (some centres undefined) returned MT stabilizer 4 and bCat nuc transl 1.
O=C(NCCc1ccccc1)N1c2ccccc2Sc2ccccc21 was read as MT stabilizer 4, bCat nuc transl 0 and ROMK primary 1.8*.
Screening NC(=O)COC(=O)c1ccc(-c2ccccc2)cc1 returned MT stabilizer 6, bCat nuc transl -8 and ROMK primary -0.6.
Screening O=C(c1ccc(Br)cc1)c1cc([N+](=O)[O-])ccc1N1CCCCC1 returned MT stabilizer 17* and bCat nuc transl 63*.
`Cc1cccc(NC(=O)C2CCCN(S(=O)(=O)c3cccc4cccnc34)C2)c1` (centres undefined) gave MT stabilizer 4.
`Cn1cnnc1SCC(=O)NN(c1ccccc1)c1ccccc1` gave MT stabilizer 4 and ROMK primary -0.83.
For CCOC(=O)C1CCCN(C(=O)c2ccc(Cn3c(=S)[nH]c4cc(C(=O)OC)ccc4c3=O)cc2)C1 (centres undefined) the results were MT stabilizer 18* and ROMK primary -0.19.
For COCCN1CCn2c(nc3cc([N+](=O)[O-])ccc32)C1 the results were bCat nuc transl 1.
For Cc1ccc(N(C(=O)Cn2nnc(-c3ccccc3)n2)C(C(=O)NC2CCCCC2)c2ccccn2)cc1C (centres undefined) the results were MT stabilizer 5, bCat nuc transl 0 and ROMK primary -0.5.
`O=C(Cn1c(=O)n(-c2ccc(F)cc2)c(=O)c2sccc21)NC1CCCCC1` gave MT stabilizer 2 and ROMK primary 1.9.
For CCOC(=O)C(Cc1ccc(OC)c([N+](=O)[O-])c1)NC(=O)CCC(=O)Nc1ccc(OC)cc1 (centres undefined) the results were MT stabilizer 3, bCat nuc transl 0 and ROMK primary 0.0099.
For COC(=O)c1ccc(NC(=O)c2cccc(C)c2[N+](=O)[O-])cc1 the results were MT stabilizer 8, bCat nuc transl 3 and ROMK primary -0.41.
For CC(C)C1Cc2c(sc3[nH]c(=S)n(Cc4ccccc4)c(=O)c23)CO1 (centres undefined) the results were MT stabilizer 3, bCat nuc transl 3 and ROMK primary 9.3*.
`COc1ccccc1/C=N/NC(=O)CSc1cc(C)nc2ccccc12` gave MT stabilizer 27*, bCat nuc transl 35 and ROMK primary 0.0036.
For C=C(C)COc1ccc(-c2[nH]ncc2-c2ccc(Br)cc2)c(O)c1 the results were MT stabilizer 19*, bCat nuc transl 39 and ROMK primary 2.5.
Screening CCCCOC(=O)Nc1cc(OC)c(Cl)cc1OC returned MT stabilizer 4.
